Source: ChEMBL document CHEMBL4732214, “Highly Selective Y Receptor Antagonist Binds in an Allosteric Binding Pocket” (J Med Chem, 2021)
The source made the active and inactive calls. The calls are words filed in the database; no cut-off is given here.

Assays:
COS7 [1] = test: Allosteric antagonist activity at human NPY4R Q3.32 position mutant expressed in COS7 cells co-expressing Gqi5-alpha assessed as inhibition of PP-induced Ca2+ flux by Fluo-2 AM dye based fluorescent assay; format: cell-based
Procedure, shortened: (§1)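 COS7 cells transiently cotransfected overnight with 3 μg receptor-eYFP variant plasmid and 1 μg Δ6Gαqi4myr, reseeded next day. Fluo2-AM (2.4 μM) Ca²⁺ assay in HBSS/HEPES/probenecid pH 7.4. Compound concentration series added after 20 s baseline, PP at EC80 added 110 s later. Responses as x-fold over basal, normalized to 1 μM PP. N ≥ 3.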

[2] = molecular target: T1, Neuropeptide Y receptor type 5 (Mus musculus) (UniProt O70342); test: Allosteric antagonist activity at NPY5R in mouse descending colon mucosa assessed as reduction in rPP-induced ion transport at 30 uM by electrophysiology
T1 sequence (whole entry): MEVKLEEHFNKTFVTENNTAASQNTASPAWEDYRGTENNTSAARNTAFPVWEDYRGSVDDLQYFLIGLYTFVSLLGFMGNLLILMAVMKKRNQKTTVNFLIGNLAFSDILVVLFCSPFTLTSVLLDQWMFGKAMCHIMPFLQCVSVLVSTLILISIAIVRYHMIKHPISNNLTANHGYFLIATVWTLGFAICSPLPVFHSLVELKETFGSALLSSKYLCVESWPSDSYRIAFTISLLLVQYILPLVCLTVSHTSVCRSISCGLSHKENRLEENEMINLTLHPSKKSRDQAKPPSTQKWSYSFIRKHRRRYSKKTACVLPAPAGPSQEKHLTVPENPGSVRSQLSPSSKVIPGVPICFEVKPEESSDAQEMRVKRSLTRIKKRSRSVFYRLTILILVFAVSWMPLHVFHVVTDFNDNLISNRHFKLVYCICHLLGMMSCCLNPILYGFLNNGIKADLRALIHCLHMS
Procedure, shortened: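 Mouse descending colon mucosae (0.14 cm² exposed) in Ussing chambers, Krebs−Henseleit both sides, oxygenated, 37 °C, voltage-clamped at 0 mV. After stable basal Isc (20 min), DMSO (0.3%) or antagonist 300 nM–30 μM added basolaterally, then VIP 10 nM (10−15 min), then rPP 30 nM to lower Isc, then PYY 10 nM 15 min later. Isc changes pooled, mean ± SEM, N = 5.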

[3] = molecular target: T2, Neuropeptide Y receptor type 4 (Homo sapiens, UniProt P50391); test: Allosteric antagonist activity at […]-tagged human NPY4R expressed in COS7 cells co-expressing Gqi5-alpha assessed as inhibition of PP-induced Ca2+ flux by Fluo-2 AM dye based fluorescent assay relative to control; format: functional, cell-based; conditions: read-out: IC50
T2 sequence (P50391 whole entry): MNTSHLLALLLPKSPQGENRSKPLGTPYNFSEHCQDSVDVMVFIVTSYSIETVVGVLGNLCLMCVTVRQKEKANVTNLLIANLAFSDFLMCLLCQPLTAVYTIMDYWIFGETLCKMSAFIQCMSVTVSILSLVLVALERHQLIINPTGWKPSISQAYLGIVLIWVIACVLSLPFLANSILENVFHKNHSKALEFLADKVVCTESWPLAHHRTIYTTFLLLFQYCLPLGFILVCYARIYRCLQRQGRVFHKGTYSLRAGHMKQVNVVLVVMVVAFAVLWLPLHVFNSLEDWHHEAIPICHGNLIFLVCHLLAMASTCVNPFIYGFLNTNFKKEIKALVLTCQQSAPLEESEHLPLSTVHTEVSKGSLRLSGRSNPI

[4] = molecular target: T3, Neuropeptide Y receptor type 2 (Mus musculus) (UniProt P97295); test: Allosteric antagonist activity at NPY2R in mouse descending colon mucosa assessed as reduction in PYY-induced ion transport at 0.3 to 30 uM by electrophysiology; conditions: dose 0.3-30 µM
T3 sequence (whole entry): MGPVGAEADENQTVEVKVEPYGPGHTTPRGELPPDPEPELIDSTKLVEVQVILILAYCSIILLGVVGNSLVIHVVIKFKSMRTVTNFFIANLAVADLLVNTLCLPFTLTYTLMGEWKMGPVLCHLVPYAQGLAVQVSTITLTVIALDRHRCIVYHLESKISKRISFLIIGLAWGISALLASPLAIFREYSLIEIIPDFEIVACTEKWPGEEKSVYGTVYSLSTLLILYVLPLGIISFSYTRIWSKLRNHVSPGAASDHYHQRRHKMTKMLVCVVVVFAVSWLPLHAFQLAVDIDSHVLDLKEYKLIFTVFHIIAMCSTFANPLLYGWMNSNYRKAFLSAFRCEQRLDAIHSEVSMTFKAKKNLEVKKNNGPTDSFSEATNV

[5] = molecular target: T2, Neuropeptide Y receptor type 4; test: Allosteric antagonist activity at […]-tagged human NPY4R expressed in COS7 cells co-expressing Gqi5-alpha assessed as inhibition of PP-induced inositol phosphate accumulation by IP-one assay; format: functional, cell-based; conditions: filed as allosteric antagonist
Procedure, shortened: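 IP-One Gq HTRF assay in COS7 cells stably expressing Y4R-eYFP and Δ6Gαqi4myr, 8000 cells/well seeded overnight. Compound or DMSO added, then PP stimulation in HBSS + 20 mM LiCl for 1 h at 37 °C. Cells lysed with kit antibody reagents. Emission read at 665 and 620 nm.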

[6] = molecular target: Neuropeptide Y receptor type 4 (Mus musculus); test: Allosteric antagonist activity at NPY4R in mouse descending colon mucosa assessed as reduction in rPP-induced ion transport by electrophysiology
COS7 [7] = test: Allosteric antagonist activity at human NPY4R F7.35 position mutant expressed in COS7 cells co-expressing Gqi5-alpha assessed as inhibition of PP-induced Ca2+ flux by Fluo-2 AM dye based fluorescent assay; format: cell-based; procedure, shortened: as §1
COS7 [8] = test: Allosteric antagonist activity at human NPY4R F4.60 position mutant expressed in COS7 cells co-expressing Gqi5-alpha assessed as inhibition of PP-induced Ca2+ flux by Fluo-2 AM dye based fluorescent assay; format: cell-based; procedure, shortened: as §1
[9] = molecular target: T4, Neuropeptide Y receptor type 1 (Mus musculus) (UniProt Q04573); test: Allosteric antagonist activity at NPY1R in mouse descending colon mucosa assessed as reduction in PYY-induced ion transport at 30 uM by electrophysiology
T4 sequence (whole entry): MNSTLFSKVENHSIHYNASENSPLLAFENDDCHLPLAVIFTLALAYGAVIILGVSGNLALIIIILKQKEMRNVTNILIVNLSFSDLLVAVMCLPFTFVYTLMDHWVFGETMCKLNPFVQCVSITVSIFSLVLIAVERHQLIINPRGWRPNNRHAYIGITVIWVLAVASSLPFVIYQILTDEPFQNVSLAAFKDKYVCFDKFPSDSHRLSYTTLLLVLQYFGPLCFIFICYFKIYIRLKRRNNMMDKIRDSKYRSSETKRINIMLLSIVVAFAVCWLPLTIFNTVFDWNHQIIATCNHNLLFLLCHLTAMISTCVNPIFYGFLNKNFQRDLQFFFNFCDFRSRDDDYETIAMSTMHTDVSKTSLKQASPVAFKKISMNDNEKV

COS7 [10] = test: Allosteric antagonist activity at human NPY4R Y1.39 position mutant expressed in COS7 cells co-expressing Gqi5-alpha assessed as inhibition of PP-induced Ca2+ flux by Fluo-2 AM dye based fluorescent assay; format: cell-based; conditions: dose 15.0 µM; procedure, shortened: as §1
COS7 [11] = test: Allosteric antagonist activity at human NPY4R Y2.64 position mutant expressed in COS7 cells co-expressing Gqi5-alpha assessed as inhibition of PP-induced Ca2+ flux by Fluo-2 AM dye based fluorescent assay; format: cell-based; procedure, shortened: as §1
COS7 [12] = test: Allosteric antagonist activity at human NPY4R Q2.58 position mutant expressed in COS7 cells co-expressing Gqi5-alpha assessed as inhibition of PP-induced Ca2+ flux by Fluo-2 AM dye based fluorescent assay; format: cell-based; procedure, shortened: as §1
COS7 [13] = test: Allosteric antagonist activity at human NPY4R W2.70 position mutant expressed in COS7 cells co-expressing Gqi5-alpha assessed as inhibition of PP-induced Ca2+ flux by Fluo-2 AM dye based fluorescent assay; format: cell-based; procedure, shortened: as §1
[14] = molecular target: T3, Neuropeptide Y receptor type 2 (Mus musculus); test: Allosteric antagonist activity at NPY2R in mouse descending colon mucosa assessed as reduction in PYY-induced ion transport at 30 uM by electrophysiology
COS7 [15] = test: Allosteric antagonist activity at human NPY4R S3.28 position mutant expressed in COS7 cells co-expressing Gqi5-alpha assessed as inhibition of PP-induced Ca2+ flux by Fluo-2 AM dye based fluorescent assay; format: cell-based; procedure, shortened: as §1
[16] = molecular target: T4, Neuropeptide Y receptor type 1 (Mus musculus); test: Allosteric antagonist activity at NPY1R in mouse descending colon mucosa assessed as reduction in PYY-induced ion transport at 0.3 to 30 uM by electrophysiology; conditions: dose 0.3-30 µM
COS7 [17] = test: Allosteric antagonist activity at human NPY4R A3.29 position mutant expressed in COS7 cells co-expressing Gqi5-alpha assessed as inhibition of PP-induced Ca2+ flux by Fluo-2 AM dye based fluorescent assay; format: cell-based; procedure, shortened: as §1
[18] = molecular target: T2, Neuropeptide Y receptor type 4; test: Allosteric antagonist activity at […]-tagged human NPY4R expressed in COS7 cells co-expressing Gqi5-alpha assessed as inhibition of PP-induced Ca2+ flux by Fluo-2 AM dye based fluorescent assay; format: functional, cell-based; conditions: filed as allosteric antagonist
COS7 [19] = test: Allosteric antagonist activity at human NPY4R L7.36 position mutant expressed in COS7 cells co-expressing Gqi5-alpha assessed as inhibition of PP-induced Ca2+ flux by Fluo-2 AM dye based fluorescent assay; format: cell-based; procedure, shortened: as §1
COS7 [20] = test: Allosteric antagonist activity at human NPY4R T2.61 position mutant expressed in COS7 cells co-expressing Gqi5-alpha assessed as inhibition of PP-induced Ca2+ flux by Fluo-2 AM dye based fluorescent assay; format: cell-based; procedure, shortened: as §1

inhibition [2]: inactive
IC50 [3]: 2.7 µM
inhibition [4]: inactive
inhibition [5]: Active
IC50 [6]: 3.8 µM
inhibition ([6]; filed as allosteric antagonist): Dose-dependent effect
inhibition [9]: inactive
inhibition [14]: inactive
inhibition [16]: inactive
Kb [18]: 0.38 µM
inhibition [18]: Dose-dependent effect
pKb [18]: 6.4
SMILES: CS(=O)(=O)N1CCCC[C@H]1C(=O)Nc1nc2cc3c(cc2s1)OCCO3
inhibition (COS7 [1]): inactive
inhibition (COS7 [7]): inactive
inhibition (COS7 [8]): inactive
inhibition (COS7 [10]): inactive
inhibition (COS7 [11]): inactive
inhibition (COS7 [12]): inactive
inhibition (COS7 [13]): inactive
inhibition (COS7 [15]): inactive
inhibition (COS7 [17]): inactive
inhibition (COS7 [19]): inactive
inhibition (COS7 [20]): inactive
